Data published in ChEMBL document CHEMBL1141431, “Brandisianins A-F, isoflavonoids isolated from Millettia brandisiana in a screening program for death-receptor expression enhancement activity” (J Nat Prod, 2007).
The source made the active and inactive calls. The calls are words filed in the database; no cut-off is given here.

Legend:
[1] = system: DLD-1; assay: Cytotoxicity against human DLD1 cells; assay type: functional, cell-based
[2] = system: HeLa; assay: Cytotoxicity against human HeLa cells; assay type: functional, cell-based
[3] = system: DLD-1; assay: Activation of death-receptor 5 expression in human DLD-1/ SacI cells at 35.0 uM by luciferase assay relative to control; assay type: functional
How it was run: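 DLD-1 human colon cancer cells stably carrying pDR5/SacI (human DR5 promoter–luciferase) plated at 2 × 10^5 cells/well in RPMI with 10% FBS, 24 h at 37 °C, 5% CO2, then exposed 24 h to compound (tested at 17.5 and 35.0 µM). Lysed, luciferase substrate added, luminescence read; activity as relative light intensity versus EtOH-treated control cells; luteolin 17.5 µM positive control; n = 3.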

[4] = system: DLD-1; assay: Activation of death-receptor 5 expression in human DLD-1/ SacI cells at 17.5 uM by luciferase assay relative to control; assay type: functional, cell-based
How it was run: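 DLD-1/SacI (human colon cancer line stably carrying human DR5 promoter–luciferase construct) seeded in RPMI with 10% FBS, 24 h at 37 °C, 5% CO2. Treated with samples (17.5 and 35.0 µM) 24 h. Lysed, luciferase substrate added, luminescence read. Activity expressed as light intensity relative to EtOH-treated control cells. Luteolin 17.5 µM as positive control. Means, n = 3 ± SD.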

## Oc1cc(O)c2c(c1)O[C@H](c1ccc(O)c(O)c1)[C@H](O)C2 [(-)-EPICATECHIN]
[1]
  IC50: > 25 µM
[2]
  IC50: > 25 µM

## COc1cc(-c2coc3c(CC=C(C)C)c(O)cc(O)c3c2=O)c(OC)cc1O [BRANDISIANIN C]
[1]
  IC50: > 25 µM
[2]
  IC50: 19.1 µM

## COc1cc(-c2coc3c(C/C=C(\C)CO)c(O)cc(O)c3c2=O)c(OC)cc1O [BRANDISIANIN E]
[1]
  IC50: > 25 µM
[2]
  IC50: 21.7 µM

## COc1cc2c(cc1O)[C@@H]1Oc3c(cc(OC)c(OC)c3O)[C@@H]1CO2 [BRANDISIANIN F]
[1]
  IC50: > 25 µM
[2]
  IC50: > 25 µM

## COc1cc(-c2coc3cc(O)cc(O)c3c2=O)c(OC)cc1OCC=C(C)C [BRANDISIANIN A]
[1]
  IC50: > 25 µM
[2]
  IC50: > 25 µM

## C=C(C)[C@H]1Cc2c(cc(O)c3c(=O)c(-c4cc(OC)c(O)cc4OC)coc23)O1 [BRANDISIANIN B]
[1]
  IC50: > 25 µM
[2]
  IC50: 9.7 µM

## COc1cc(-c2coc3cc(O)c(CC=C(C)C)c(O)c3c2=O)c(OC)cc1O [VIRIDIFLORIN]
[1]
  IC50: > 25 µM
[2]
  IC50: > 25 µM

## COc1cc(-c2coc3cc(O)cc(O)c3c2=O)c(OC)cc1O [OLIBERGIN A]
[1]
  IC50: > 25 µM
[2]
  IC50: > 25 µM

## O=C1C[C@@H](c2ccc(O)cc2)Oc2cc(O)cc(O)c21 [NARINGENIN]
[1]
  IC50: > 25 µM
[2]
  IC50: > 25 µM

## COc1cc(-c2coc3c4c(cc(O)c3c2=O)OC(C)(C)C=C4)c(OC)cc1O
[1]
  IC50: > 25 µM
[2]
  IC50: > 25 µM
[3]
  Fold change: 2.4

## COc1cc(-c2coc3c4c(cc(O)c3c2=O)O[C@@](C)(CO)C=C4)c(OC)cc1O [BRANDISIANIN D]
[1]
  IC50: > 25 µM
[2]
  IC50: > 25 µM
[3]
  Fold change: 3
[4]
  Activity: Active
